Publication PMC10985026 (Acta Pharmaceutica Sinica. B, 2023)
Where two headings read alike, the source gives them in different places.

What was measured:
[1] = system: 4T1 (breast cancer) cells; test: MTT cytotoxicity assay, 4T1; assay type: cell-based, murine; details: 48 h, read-out: IC50 4T1
B16F10 (melanoma) cells = test: MTT cytotoxicity assay, B16F10; assay type: cell-based, murine; details: read-out: IC50 B16F10
Summary of the method: (§1)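 Cells were cultured in DMEM/RPMI-1640/MEM with 10% FBS and 1% penicillin–streptomycin at 37 °C, 5% CO2; Renca medium also had 1 mmol/L sodium pyruvate and 2 mmol/L L-glutamine. Cells at about 50% confluence in 96-well plates were exposed to a concentration series for 48 h (DMSO vehicle). MTT was added for 4 h at 37 °C, formazan dissolved in DMSO, and absorbance read on a plate reader. Results are mean ± SD.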

[2] = system: Renca (kidney cancer) cells; test: MTT cytotoxicity assay, Renca; assay type: cell-based, murine; details: 48 h, read-out: IC50 Renca
Summary of the method: as §1

HUVEC = test: MTT cytotoxicity assay, HUVEC; assay type: cell-based, human; details: 48 h, read-out: IC50 HUVEC
Summary of the method: as §1

L-929 = test: MTT cytotoxicity assay, L-929; assay type: cell-based, murine; details: read-out: IC50 L-929
Summary of the method: as §1

NLRP3 inflammasome = test: Western blot of NLRP3; assay type: cell-based, murine; details: 4T1, 2 μmol/L, 24 h, compared to control group
Summary of the method: (§2)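 4T1 cells at about 70% confluence in 6-well plates were treated 24 h with test compound or DMSO vehicle. Protein was extracted in RIPA buffer with PMSF and phosphatase inhibitors, immunoblotted, and detected by enhanced chemiluminescence imaging. Sam50/COX II blots: n = 3.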

4T1 subcutaneous tumor = test: Anti-tumor effect in vivo, 4T1 subcutaneous tumor model; set-up: species or system BALB/c mouse; details: 4T1-bearing BALB/c mice, after 27 days
Summary of the method: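 Subcutaneous 4T1 tumours were grown in female BALB/c mice (6–8 weeks, 18–20 g). At about 50 mm3 on day 7, mice were randomised to five groups: PBS, each parent drug alone, the parent drugs combined, or test compound. Dosing was i.v. every two days, with body weight and tumour volume measured regularly. Main organs and blood were collected at study end for safety assessment.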

Sam50 and COX II = test: Western blot of Sam50 and COX II; assay type: cell-based, murine; details: 4T1, 2 μmol/L, 24 h
Summary of the method: as §2

[3] = MTT, mean ± SD of three experiments
[4] = MTT, 48 h, mean ± SD of three experiments

## CC(=O)Nc1ccc(O)cc1 [APAP, Acetaminophen]
[1]; Mus musculus
  IC50: > 100 µM
B16F10 (melanoma) cells; Mus musculus, B16-F10, 48 h
  IC50: > 100 µM
[2]; Mus musculus, Renca
  IC50: > 100 µM
HUVEC; Homo sapiens, HUVEC
  IC50: > 100 µM
L-929; Mus musculus, L929, 48 h
  IC50: 73.3 ± 0.88 µM
NLRP3 inflammasome
  NLRP3 inflammasome expression upregulation: approximately 1.2 fold
4T1 subcutaneous tumor
  relative tumor volume versus PBS group: no significant difference
Sam50 and COX II
  protein concentrations of Sam50 and COX II: significantly downregulated

## O=C1[O][Pt]2([NH][C@@H]3CCCC[C@H]3[NH]2)[O]C1=O [Oxa, Oxaliplatin]
[1]; [3]
  IC50: 13.4 ± 0.66 µM
B16F10 (melanoma) cells; [4]
  IC50: 25.9 ± 0.96 µM
[2]; [3]
  IC50: > 100 µM
HUVEC; [3]
  IC50: 32.5 ± 2.01 µM
L-929; [4]
  IC50: 44.6 ± 0.93 µM
4T1 subcutaneous tumor
  relative tumor volume versus PBS group: no significant difference
Sam50 and COX II
  protein concentrations of Sam50 and COX II: no significant effect
